Key:
Assay type in all cases: functional
OVCAR-8 = assay: Growth inhibition of human OVCAR8 cells
Procedure, shortened: (§1)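 NCI full human tumour cell panel covering leukemia, melanoma, lung, colon, renal, ovarian, breast, prostate and CNS subpanels. Five concentrations at 10-fold dilution were used: 10^-4, 10^-5, 10^-6, 10^-7 and 10^-8 M. GI50, the concentration giving 50% inhibition of net cell growth, was determined for each cell line.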

A549 = assay: Growth inhibition of human A549 cells; procedure, shortened: as §1
MCF7 [1] = assay: Antiproliferative activity against human MCF7 cells at 100 uM after 48 hrs
COLO 205 = assay: Growth inhibition of human COLO205 cells; procedure, shortened: as §1
LOX IMVI = assay: Growth inhibition of human LOX IMVI cells; procedure, shortened: as §1
NCI-H460 = assay: Antiproliferative activity against human NCI-H460 cells at 100 uM after 48 hrs
BT-549 = assay: Growth inhibition of human BT549 cells; procedure, shortened: as §1
M14 = assay: Growth inhibition of human M14 cells; procedure, shortened: as §1
SF-268 = assay: Antiproliferative activity against human SF268 cells at 100 uM after 48 hrs
[2] = Growth inhibition of human NCI-50 cells; details: NCI full human tumour cell panel; procedure, shortened: as §1
MCF7 [3] = assay: Growth inhibition of human MCF7 cells; procedure, shortened: as §1
EKVX = assay: Growth inhibition of human EKVX cells; procedure, shortened: as §1
MOLT-4 = assay: Growth inhibition of human MOLT4 cells; procedure, shortened: as §1
SR = assay: Growth inhibition of human SR cells; procedure, shortened: as §1
NCI-H522 = assay: Growth inhibition of human NCI-522 cells; procedure, shortened: as §1

In the case of N#Cc1c2ccccc2c2nnc3ccccc3n12, the GI50 (OVCAR-8) is reported as 11.2 µM, the GI50 (A549) is reported as 13.5 µM and the Activity (MCF7 [1]) is reported as 26%. It also gave a GI50 (COLO 205) of 9.33 µM, a GI50 (LOX IMVI) of 6.46 µM and an Activity (NCI-H460) of 21%. It also gave a GI50 (BT-549) of 12 µM, a GI50 (M14) of 14.8 µM and an Activity (SF-268) of 95%. It also gave a GI50 [2] of 33.9 µM, a GI50 (MCF7 [3]) of 14.1 µM and a GI50 (EKVX) of 12.6 µM.

For Cc1cccc2nnc3c4ccccc4c(C#N)n3c12, the Activity (MCF7 [1]) was 69%, the Activity (NCI-H460) was 50% and the Activity (SF-268) was 88%.

Cc1cccc2c1nnc1c3ccccc3c(C#N)n21 showed an Activity (MCF7 [1]) of 72%, an Activity (NCI-H460) of 118% and an Activity (SF-268) of 105%.

Molecule COc1ccc2c(c1)nnc1c3ccccc3c(C#N)n21 has an Activity (MCF7 [1]) of 63%, an Activity (NCI-H460) of 86% and an Activity (SF-268) of 104%.

For Cc1cc2nnc3c4ccccc4c(C#N)n3c2cc1C, the Activity (MCF7 [1]) was 76%, the Activity (NCI-H460) was 48% and the Activity (SF-268) was 76%.

With N#Cc1c2ccccc2c2nnc3cc(Cl)c(Cl)cc3n12 the Activity (MCF7 [1]) was 80%, the Activity (NCI-H460) was 17% and the Activity (SF-268) was 68%. The GI50 [2] was 49 µM.

Molecule N#Cc1c2ccccc2c2nnc3cc(Cl)ccc3n12 has an Activity (MCF7 [1]) of 109%, an Activity (NCI-H460) of 109% and an Activity (SF-268) of 114%.

With N#Cc1c2ccccc2c2nnc3ccc(Cl)cc3n12 the Activity (MCF7 [1]) was 51%, the Activity (NCI-H460) was 61% and the Activity (SF-268) was 86%.

N#Cc1c2ccccc2c2nnc3cc(C(F)(F)F)ccc3n12 gave an Activity (MCF7 [1]) of 65%, an Activity (NCI-H460) of 6% and an Activity (SF-268) of 82%. It also gave a GI50 [2] of 53.7 µM and a GI50 (MCF7 [3]) of 10.7 µM.

Work on N#Cc1c2ccccc2c2nnc3ccc(C(F)(F)F)cc3n12 yielded a GI50 (MOLT-4) of 10.5 µM, a GI50 (SR) of 0.214 µM and an Activity (MCF7 [1]) of 83%. The Activity (NCI-H460) was 8%, the GI50 (NCI-H522) was 17 µM and the Activity (SF-268) was 96%. It also gave a GI50 [2] of 34.7 µM and a GI50 (EKVX) of at most 0.01 µM.

Reference: ChEMBL document CHEMBL1144526, “Isoindolo[2,1-c]benzo[1,2,4]triazines: a new ring system with antiproliferative activity” (2007)
